Source: PubChem BioAssay (Sanford-Burnham Center for Chemical Genomics)
STEP block – STEP (human) phosphatase inhibition | recombinant STEP, OMFP fluorogenic substrate, fluorescence | inhibition, % at 20 µM | 360,000 tested, 0.25% active;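 active = inhibition at 20 µM, scaled per plate between control wells, above about 37%, limit read from the data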;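 note: 0% = DMSO with enzyme and substrate and 100% = substrate only without enzyme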
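System: STEP phosphatase, cell-free reaction; Buffer or medium: Bis-Tris pH 6.0 buffer with DTT, detergent; Incubation: 20 min at room temperature, dark; Measured by: fluorescence, 480/540 nm.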
Scp-1 inhibitor – Scp-1 (human) phosphatase inhibition | 340,000 tested, 0.88% active | inhibition, % at 20 µM | Q9GZU7 | Recombinant Scp1, phosphopeptide, malachite green phosphate absorbance;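 active = inhibition above about 50% at 20 µM, limit read from the data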;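 note: plate controls were DMSO wells with enzyme for no effect and wells lacking enzyme for full effect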
Target sequence (Q9GZU7 76-261 limits assumed): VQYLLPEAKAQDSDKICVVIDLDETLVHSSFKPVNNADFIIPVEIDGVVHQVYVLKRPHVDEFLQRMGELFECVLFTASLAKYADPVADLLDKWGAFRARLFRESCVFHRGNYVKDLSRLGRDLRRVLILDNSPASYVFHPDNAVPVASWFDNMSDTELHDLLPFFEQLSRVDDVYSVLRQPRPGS
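Test system: SCP-1 phosphatase catalytic domain, residues 76-261 | Compound dosing: One concentration, 20 µM, with 1.0% DMSO | Schedule: 45 min room-temperature reaction, 5 min colour, 30 min stabiliser | Detection: Absorbance at 630 nm | Read-out basis: % inhibition of SCP-1 phosphate liberation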
LMPTP block – blocks human LMPTP phosphatase. P24666. recombinant LMPTP-A, OMFP fluorogenic substrate, fluorescence intensity. inhibition, % at 20 µM. 360,000 tested, 0.22% active;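 active = compounds that cut the enzyme signal by at least half of the control window in the single-dose screen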;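 note: plate controls were DMSO wells with enzyme plus substrate for no effect and substrate without enzyme for full effect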
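Test system: LMPTP-A, protein tyrosine phosphatase of low molecular weight; Input: 0.625 nM enzyme; Incubation: 50 min dark incubation at room temperature; Signal: endpoint fluorescence intensity from OMFP dephosphorylation; Read-out basis: % inhibition versus control wells.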
SUMO1-SIM PPI – alters human SUMO1 binding to SIM partners | P63165 | SUMO1 binding to a labelled peptide, TR-FRET, 1 h | inhibition, % at 20 µM | 360,000 tested, 0.33% active | AID 602429; in the data active = inhibition above about 37%
Target sequence (P63165 whole entry, looked up): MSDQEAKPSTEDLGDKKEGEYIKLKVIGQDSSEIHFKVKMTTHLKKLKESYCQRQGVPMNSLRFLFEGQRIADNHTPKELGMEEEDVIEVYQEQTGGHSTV
UBC9 SUMO inh – SUMOylation inhibition; P63279; HTRF SUMOylation assay, SAE1/SAE2 + UBC9, in vitro; inhibition, % at 35 µM; 290,000 tested, 0.36% active; in the data active = inhibition above about 50%, passing the limit was not always enough
Target sequence (P63279 whole entry, looked up): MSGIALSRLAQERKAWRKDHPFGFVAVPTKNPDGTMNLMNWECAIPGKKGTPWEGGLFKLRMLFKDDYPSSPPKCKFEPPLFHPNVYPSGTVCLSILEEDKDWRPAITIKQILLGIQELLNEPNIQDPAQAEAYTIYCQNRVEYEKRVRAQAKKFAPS
DNMT1 block – DNMT1 (human) enzyme inhibition | 360,000 tested, 0.83% active | P26358 | DNMT1 molecular beacon, Hinp1I cleavage, fluorescence | AID 588458 | inhibition (reported as % activation of signal), % at 10 µM; in the data active = inhibition above about 50%
Active calls of the source: *; i = inactive; nt = no result given; + = active, no number. Shown are actives, neighbours in structure and some others; about 1.9% of the full set was active somewhere.

SMILES | STEP block | Scp-1 inhibitor | LMPTP block | SUMO1-SIM PPI | UBC9 SUMO inh | DNMT1 block
Cc1cc(C)cc(OC(=O)CCN2C(=O)c3ccccc3C2=O)c1 | 4 | 6 | 0 | -10 | -2 | -1
Cc1oc(-c2cc(F)ccc2F)nc1CN(C)Cc1ccc2nccnc2c1 | -1 | -11 | 1 | -11 | 15 | 7
Cc1ccc(NC(=O)c2ccc(OC(=O)CCN3C(=O)c4ccccc4C3=O)cc2)cc1 | 10 | 0 | 0 | 21 | 0 | 50*
CCCCCn1nnnc1C1(C)CCC(=O)N1Cc1ccco1 (stereo not drawn) | nt | nt | -1 | 4 | nt | nt
Cc1oc(-c2cc(F)ccc2F)nc1CN1CCN(c2cnccn2)CC1 | -1 | 4 | 0 | 44* | -1 | -4
C#CC(=O)CC1(CN(Cc2ccccc2)C(=O)OC(C)(C)C)CCCCC1 | -1 | -4 | 0 | 4 | nt | 54*
COc1cccc(OC)c1C(=O)Nc1cc2c(cc1N1CCOCC1)n(C)c(=O)n2C | -2 | -14 | 0 | 6 | 4 | -1
Cc1ccc(/C=N/NC(=O)C(O)c2ccccc2)o1 (stereo not drawn) | 0 | -4 | -1 | -12 | 18 | 2
c1ccc2c(NCCc3c[nH]c4ccccc34)c3ccccc3nc2c1 | 3 | -8 | 57* | -44 | -3 | 72*
CN(C)/C=C1\C=C2C(=O)c3ccccc3N2C1=O | i | -16 | -72 | -158 | 11 | +
Nc1ccc2cc3[nH]c4cc(N)ccc4c3nc2c1 | -195 | -13 | 58* | -60 | nt | 194*
OCCNc1nc(SCc2ccccc2)nc2sc3c(c12)CCC3 | 0 | -4 | 3 | 16 | -22 | -22
CN(C)c1nc(N)nc(/C(C#N)=C/C2CC3C=CC2C3)n1 (stereo not drawn) | 0 | -3 | 67* | 4 | 21 | -7
CC(C)CCOc1ncnc2c1sc1nc3c(cc12)CSC(C)(C)C3 | -1 | -4 | 0 | 44* | -7 | 3
O=C(CN1C(=O)S/C(=C/c2cccn2-c2ccc(O)cc2)C1=O)N1CCCC1 | 1 | -1 | 0 | -15 | -2 | -3
CCOC(=O)c1ccc(Nc2sc(C(=O)c3cccc([N+](=O)[O-])c3)c(N)c2C#N)cc1 | -2 | 1 | 0 | 53* | 15 | -11
NCCCC[C@H]1NC(=O)[C@H](CCC(=O)O)NC(=O)c2cc([N+](=O)[O-])cc(I)c2OCC[C@@H](C(N)=O)NC1=O | nt | 91* | nt | nt | 16 | nt
CCC(=O)N1CCN(c2cc3c(cc2F)c(=O)c(C(=O)O)cn3CC)CC1 | -3 | -7 | -1 | 3 | nt | 3
N#Cc1cn(-c2ccccc2)nc1-c1ccccc1 | -1 | 20 | 1 | 45* | 19 | 4
O=C1C=C(O)c2c(O)cc(O)c(O)c2C1=O | 95* | 47 | 76* | 12 | nt | 12
Cc1sc(/N=C/c2ccccc2O)c(C#N)c1C | nt | nt | nt | nt | 17 | nt
O=C(O)c1ccc(S(=O)(=O)/N=C2\C=C(Nc3ccccc3F)C(=O)c3ccccc32)cc1 | 5 | -1 | 10 | 75* | 92* | 74*
O=S(=O)(Nc1nccs1)c1ccc(NCc2cc(Br)cc(Br)c2O)cc1 | -1 | 6 | 1 | 32 | -4 | -8
CC(=O)c1sc(Nc2ccc3c(c2)OCO3)nc1C | 2 | nt | 1 | -29 | nt | 6
Cc1nc2cc(-c3ccc(F)cc3)[nH]n2c(=O)c1C | 0 | -1 | 1 | 5 | 12 | 0
CCOC(=O)c1ccc(N2CC(O)=C(c3nc4ccccc4c(=O)[nH]3)C2=N)cc1 | -1 | 9 | -1 | 50* | 11 | -3
CCn1c(N2CCN(CC(=O)c3c(C)n(C)c4ccccc34)CC2)nc2c1c(=O)[nH]c(=O)n2C | -3 | 38 | -2 | -1 | 6 | -1
